A short description of data set [1]: folding enthalpy; higher = less favourable; fluorescence melt of hairpins on a sequencing array, two-state fit. The conditions noted are these: sodium 0.088 M. The essentials:
(§1)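 To match UV melts, fitted temperatures were raised by 9.35 °C. These fits were bootstrapped two-state models that gave melting temperature and folding enthalpy, combined by inverse variance over four replicates. The input was normalised Cy3 fluorescence of library hairpins with annealed Cy3 and quencher oligos on a sequenced MiSeq flow cell, imaged in 50 mM Na-HEPES pH 8.0, 25 mM NaCl in 2.5 °C steps up to 60 °C.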

Data set [2] in a line: melting temperature; fluorescence melt of hairpins on a sequencing array, two-state fit, raised by 9.35 °C to match UV melts. The conditions noted are these: sodium 0.088 M. The essentials:
as §1

On to GTATACCGAAAGGTTTAC (((.(((....))).))), for which the folding enthalpy in data set [1] was -27.5 kcal/mol. Besides, the Tm in data set [2] was determined as 43.3 °C.
On to GTATACGAAAGTACTAC ((((((....))).))), for which the folding enthalpy in data set [1] was -13.1 kcal/mol. Moreover, the Tm in data set [2] was 27.6 °C.
GTATAGCGAAAGCTCTAC (((.(((....))).))): the folding enthalpy in data set [1] was -17.3 kcal/mol. In data set [2], the Tm was 39.7 °C.
As to GTATATGAAAATATAC ((((((....)))))), in data set [1], the folding enthalpy was -23.7 kcal/mol. For the same sequence, the Tm in data set [2] is 39.1 °C.
The corresponding values for GTATATGGAAACATGTAC (((.(((....))).))) are -29.6 kcal/mol and 37.2 °C.
Turning to GTATCACGAAAGTGGTAC (((.(((....))).))), the folding enthalpy in data set [1] is -27.9 kcal/mol. For the same sequence, the Tm in data set [2] was determined as 52.8 °C.
Take GTATCAGCGAAAGCTTAC (((..(((....)))))): the folding enthalpy in data set [1] is -8.4 kcal/mol. In data set [2], the Tm is 26.3 °C.
On to GTATCCCCGAAAGGGTAC (((..(((....)))))), for which the folding enthalpy in data set [1] was -14.8 kcal/mol. For the same sequence, the Tm in data set [2] worked out at 35.5 °C.
For GTATCCCGAAAGGGGTAC (((.(((....))).))), the folding enthalpy in data set [1] was -38.2 kcal/mol. The Tm in data set [2] was 55.6 °C.
On to GTATCCGAAAGGAAATAC ((((((....)))..))), for which, in data set [1], the folding enthalpy was -16.8 kcal/mol. In data set [2], the Tm is 31 °C.
With GTATCCGAAAGGAGTTAC ((((((....)))..))), the folding enthalpy in data set [1] is -14.9 kcal/mol. In addition, the Tm in data set [2] is 25.3 °C.
The corresponding values for GTATCCGGAAACGAATAC ((((.((....)).)))) are -26.5 kcal/mol and 33.5 °C.
The corresponding values for GTATCGCGAAAGCGTAC (((.(((....)))))) are -12.1 kcal/mol and 44.5 °C.
As to GTATGACGAAAGTCGTAC (((.(((....))).))), the folding enthalpy in data set [1] is -30.3 kcal/mol. Also, the Tm in data set [2] worked out at 53.8 °C.
On to GTATGCCGAAAGGCTTAC (((.(((....))).))), for which, in data set [1], the folding enthalpy is -19 kcal/mol. Also, the Tm in data set [2] turned out to be 50.6 °C.
GTATGCGAAAGCACATAC ((((((....)))..))): in data set [1], the folding enthalpy was -11.2 kcal/mol. The Tm in data set [2] came to 31.8 °C.
As for GTATGCGAAAGCACGTAC ((((((....)))..))), in data set [1], the folding enthalpy is -8.02 kcal/mol. Further, the Tm in data set [2] amounted to 34.1 °C.
On to GTATGCGAAAGCACTAC ((((((....))).))), for which, in data set [1], the folding enthalpy was -13.2 kcal/mol. For the same sequence, the Tm in data set [2] was determined as 37.3 °C.
For GTATGCGAAAGCATTAC ((((((....))).))) the same measures were -13.8 kcal/mol and 43.4 °C.
Regarding GTATGCGGAAACGCATAC (((((((....))))))), in data set [1], the folding enthalpy is -33.5 kcal/mol. The Tm in data set [2] came out at 68.2 °C.
In the case of GTATGCGGAAACGTGTAC (((..((....))..))), the folding enthalpy in data set [1] is -30.2 kcal/mol. The Tm in data set [2] is 39.4 °C.
Turning to GTATGGAAACATAC (((((....))))), the folding enthalpy in data set [1] was -23.5 kcal/mol. Besides, the Tm in data set [2] is 43.4 °C.
As to GTATGGGCGAAAGCCTAC (((..(((....)))))), in data set [1], the folding enthalpy was -7.19 kcal/mol. For the same sequence, in data set [2], the Tm is 36.9 °C.
GTATGGGGAAACCCACAC ((.((((....)))).)): the folding enthalpy in data set [1] was -18.9 kcal/mol. In addition, the Tm in data set [2] was determined as 35.1 °C.
In the case of GTATGGGGAAACCTGTAC (((..((....))..))), in data set [1], the folding enthalpy is -17.1 kcal/mol. The Tm in data set [2] was found to be 32.2 °C.
As for GTATGGGGAAACTCATAC (((((.(....).))))), the folding enthalpy in data set [1] was -34.5 kcal/mol. In addition, the Tm in data set [2] is 40.5 °C.
With GTATGGGGAAACTCGTAC (((.(.(....).).))), the folding enthalpy in data set [1] is -11.6 kcal/mol. For the same sequence, in data set [2], the Tm was found to be 29.1 °C.
The corresponding values for GTATGTGCGAAAGCATAC (((..(((....)))))) are -11.7 kcal/mol and 35 °C.
As for GTATGTGGAAACACACAC ((.((((....)))).)), the folding enthalpy in data set [1] is -17.1 kcal/mol. Besides, in data set [2], the Tm was determined as 35.2 °C.
Turning to GTATTACGAAAGTAGTAC (((.(((....))).))), the folding enthalpy in data set [1] was -28.4 kcal/mol. The Tm in data set [2] was found to be 41.3 °C.
